According to ChEMBL document CHEMBL1909630, “Azaxanthene based selective glucocorticoid receptor modulators: design, synthesis, and pharmacological evaluation of (S)-4-(5-(1-((1,3,4-thiadiazol-2-yl)amino)-2-methyl-1-oxopropan-2-yl)-5H-chromeno[2,3-b]pyridin-2-yl)-2-fluoro-N,N-dimethylbenzamide (BMS-776532) and its methylene homologue …” (J Med Chem, 2011):

What was measured:
[1] = molecular target: T1, Glucocorticoid receptor (Homo sapiens, UniProt P04150); test: Displacement of GS-red from glucocorticoid receptor by fluorescence polarization assay
T1 sequence (P04150 whole entry): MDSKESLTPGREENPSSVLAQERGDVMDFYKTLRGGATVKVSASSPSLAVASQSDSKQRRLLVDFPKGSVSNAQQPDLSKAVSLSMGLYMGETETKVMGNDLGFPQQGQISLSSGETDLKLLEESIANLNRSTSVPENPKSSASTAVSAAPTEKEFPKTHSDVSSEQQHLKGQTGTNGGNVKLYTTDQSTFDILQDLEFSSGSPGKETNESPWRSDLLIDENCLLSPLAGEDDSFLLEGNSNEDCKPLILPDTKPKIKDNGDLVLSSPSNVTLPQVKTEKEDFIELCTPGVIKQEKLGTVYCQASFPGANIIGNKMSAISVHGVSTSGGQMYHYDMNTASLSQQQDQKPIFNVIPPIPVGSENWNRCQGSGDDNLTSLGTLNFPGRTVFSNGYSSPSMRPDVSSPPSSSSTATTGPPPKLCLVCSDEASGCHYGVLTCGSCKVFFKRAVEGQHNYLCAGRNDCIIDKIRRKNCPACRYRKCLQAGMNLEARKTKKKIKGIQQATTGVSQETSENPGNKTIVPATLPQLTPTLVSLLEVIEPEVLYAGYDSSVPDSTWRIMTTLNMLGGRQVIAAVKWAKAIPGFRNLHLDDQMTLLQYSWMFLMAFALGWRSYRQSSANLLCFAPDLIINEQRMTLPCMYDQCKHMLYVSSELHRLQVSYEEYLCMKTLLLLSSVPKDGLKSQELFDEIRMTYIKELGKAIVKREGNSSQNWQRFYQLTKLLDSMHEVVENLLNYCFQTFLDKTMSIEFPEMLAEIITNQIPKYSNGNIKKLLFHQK

[2] = molecular target: T1, Glucocorticoid receptor; test: Transrepression activity at glucocorticoid receptor alpha in phorbol myristate acetate-stimulated human A549 cells assessed as inhibition of AP1 response element by luciferase reporter gene assay; format: cell-based
[3] = molecular target: T1, Glucocorticoid receptor; test: Transrepression activity at glucocorticoid receptor alpha in IL-1beta-stimulated human A549 cells assessed as inhibition of NFkappaB-dependent E-selectin transcription by luciferase reporter gene assay; format: cell-based
[4] = molecular target: T1, Glucocorticoid receptor; test: Transactivation activity at GR-alpha in human NP1 Hela cells assessed as induction of GAL4-DBD after 20 hrs by luciferase reporter gene assay; format: cell-based
[5] = molecular target: T1, Glucocorticoid receptor; test: Transactivation activity at glucocorticoid receptor alpha human 13D3/Huh7 cells assessed as induction of TAT activity after 4 hrs by spectrophotometry; format: cell-based, Huh-7
[6] = molecular target: T1, Glucocorticoid receptor; test: Transactivation activity at GR-alpha in human NP1 Hela cells assessed as inhibition of GAL4-DBD after 20 hrs by luciferase reporter gene assay; format: cell-based
[7] = system: Blood; test: Antiinflammatory activity in human whole blood assessed as inhibition of LPS-induced TNFalpha production after overnight incubation by ELISA; format: functional, tissue-based
Outline: (§1)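 Whole blood from two donors per experiment was collected into ACD-A. Compounds were added and the blood was incubated about 20 h at 37 °C under 5% CO2. Blood was then stimulated for 5 h with LPS (final 100 ng/mL, for TNFα) or IL-1β (final 10 ng/mL, for IL-8). Plasma TNFα or IL-8 was measured by ELISA. Efficacy was expressed as % of dexamethasone, and values are means of at least two experiments.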

[8] = system: Blood; test: Antiinflammatory activity in human whole blood assessed as inhibition of LPS-induced TNFalpha production after overnight incubation by ELISA relative to Dexamethasone; format: functional; outline: as §1
[9] = system: Blood; test: Antiinflammatory activity in human whole blood assessed as inhibition of TNF-alpha-induced IL-8 production after overnight incubation by ELISA; format: functional, tissue-based
[10] = system: Blood; test: Antiinflammatory activity in human whole blood assessed as inhibition of TNF-alpha-induced IL-8 production after overnight incubation by ELISA relative to dexamethasone; format: functional
[11] = system: Blood; test: Antiinflammatory activity in human whole blood assessed as inhibition of IL-1beta-induced IL-8 production after overnight incubation by ELISA; format: functional, tissue-based; outline: as §1
[12] = system: Blood; test: Antiinflammatory activity in human whole blood assessed as inhibition of IL-1beta-induced IL-8 production after overnight incubation by ELISA relative to Dexamethasone; format: functional; outline: as §1

Row | Compound | Ki [1] | EC50 [2] | EC50 [3] | EC50 [4] | EC50 [5] | EC50 [6] | EC50 [7] | EC50 [9] | EC50 [11] | Imax [8] | Imax [10] | Imax [12]
1 | Cc1cccc(-c2ccc3c(n2)Oc2ccccc2[C@@H]3C(C)(C)C(=O)Nc2nncs2)c1 | 24 nM | 654 nM | > 5000 nM | > 10000 nM | > 5000 nM | 1560 nM | – | – | – | – | – | –
2 | CC(C)(C(=O)Nc1nncs1)[C@H]1c2ccccc2Oc2nc(-c3ccccc3)ccc21 | – | > 1500 nM | – | > 10000 nM | > 5000 nM | 187 nM | – | – | – | – | – | –
3 | CC(C)(C(=O)Nc1nncs1)C1c2ccccc2Oc2ncccc21 (racemic) | 412 nM | – | – | – | – | – | – | – | – | – | – | –
4 | CCS(=O)(=O)c1ccc(-c2ccc3c(n2)Oc2ccccc2[C@@H]3C(C)(C)C(=O)Nc2nncs2)cc1 | 4 nM | 28.6 nM | 22.8 nM | 206 nM | > 5000 nM | 196 nM | – | – | – | – | – | –
5 | CN(C)C(=O)c1ccc(-c2ccc3c(c2)Oc2ccccc2C3C(C)(C)C(=O)Nc2nncs2)cc1 (racemic) | 8.6 nM | 77.9 nM | 74.9 nM | > 10000 nM | > 5000 nM | 610 nM | – | – | – | – | – | –
6 | CC(=O)c1ccc(-c2ccc3c(n2)Oc2ccccc2[C@@H]3C(C)(C)C(=O)Nc2nncs2)cc1F | 6 nM | 42 nM | – | > 10000 nM | > 5000 nM | 134 nM | – | – | – | – | – | –
7 | COc1ccc(-c2ccc3c(n2)Oc2ccccc2[C@@H]3C(C)(C)C(=O)Nc2nncs2)cc1 | 1.2 nM | 28.3 nM | 21.3 nM | > 10000 nM | > 5000 nM | 105 nM | – | – | – | – | – | –
8 | CC(C)(C(=O)Nc1nncs1)[C@H]1c2ccccc2Oc2nc(-c3ccc(C(=O)N4CCCCC4)c(F)c3)ccc21 | 1.68 nM | 27.5 nM | 25.6 nM | > 10000 nM | > 5000 nM | 204 nM | 5470 nM | > 20000 nM | 3190 nM | 73% | 45% | 27%
9 | CNC(=O)c1ccc(-c2ccc3c(n2)Oc2ccccc2[C@@H]3C(C)(C)C(=O)Nc2nncs2)cc1F | 5.48 nM | 34.1 nM | 157 nM | > 10000 nM | > 5000 nM | 408 nM | 819 nM | > 20000 nM | > 20000 nM | 58% | 15% | 35%
10 | CC(C)(C(=O)Nc1nncs1)[C@H]1c2ccccc2Oc2nc(-c3ccc(C(=O)N4CCC(F)(F)C4)c(Cl)c3)ccc21 | 3.08 nM | 50 nM | 33.8 nM | 165 nM | 329 nM | 130 nM | 932 nM | 2850 nM | 5250 nM | 85% | 59% | 82%
11 | CC(C)(C(=O)Nc1nncs1)[C@H]1c2ccccc2Oc2nc(-c3ccc(C(=O)N4CCCC4)c(F)c3)ccc21 | 1.96 nM | 25 nM | 29.2 nM | 177 nM | 389 nM | 205 nM | 886 nM | 1300 nM | 238 nM | 80% | 61% | 86%
12 | Cc1ccccc1-c1ccc2c(n1)Oc1ccccc1[C@@H]2C(C)(C)C(=O)Nc1nncs1 | 10.5 nM | 122 nM | > 5000 nM | > 10000 nM | > 5000 nM | 1560 nM | – | – | – | – | – | –
13 | COc1ccc(-c2ccc3c(n2)Oc2ccccc2[C@H]3C(C)(C)C(=O)Nc2nncs2)cc1 | 49.5 nM | > 10000 nM | 355 nM | > 10000 nM | > 5000 nM | 4360 nM | – | – | – | – | – | –
14 | Cc1ccc(-c2ccc3c(n2)Oc2ccccc2[C@@H]3C(C)(C)C(=O)Nc2nncs2)cc1 | 2.5 nM | 46.8 nM | 26.6 nM | 2210 nM | > 5000 nM | 260 nM | – | – | – | – | – | –
15 | CC(C)(C(=O)Nc1nncs1)[C@H]1c2ccccc2Oc2nc(-c3ccc(C(=O)N4CCCCC4)cc3)ccc21 | 1.3 nM | 15.7 nM | 28.6 nM | 273 nM | > 5000 nM | 167 nM | – | – | – | – | – | –
16 | CC(C)(C(=O)Nc1nncs1)[C@H]1c2ccccc2Oc2nc(-c3ccc(C(=O)N4CCOCC4)cc3)ccc21 | 2.6 nM | 12.4 nM | 6.3 nM | 39.2 nM | – | 28.6 nM | – | – | – | – | – | –
17 | CC(C)(C(=O)Nc1nncs1)[C@H]1c2ccccc2Oc2nc(-c3ccc(C(=O)N4CCOCC4)c(F)c3)ccc21 | 2.7 nM | 11.7 nM | 11.7 nM | 78.9 nM | 93 nM | 34.4 nM | 469 nM | 382 nM | 789 nM | 88% | 84% | 92%
18 | CN(C)C(=O)c1ccc(-c2ccc3c(c2)Oc2ccccc2C3C(C)(C)C(=O)Nc2nncs2)nc1 (racemic) | 4.1 nM | 58 nM | – | 382 nM | > 5000 nM | 162 nM | – | – | – | – | – | –
19 | CN(C)C(=O)c1cnc(-c2ccc3c(c2)Oc2ccccc2C3C(C)(C)C(=O)Nc2nncs2)nc1 (racemic) | 4.2 nM | 183 nM | – | 596 nM | – | 592 nM | – | – | – | – | – | –
20 | C[C@@H]1C[C@H]2[C@@H]3CCC4=CC(=O)C=C[C@]4(C)[C@@]3(F)[C@@H](O)C[C@]2(C)[C@@]1(O)C(=O)CO [DEXAMETHASONE] | – | – | – | – | – | – | 6.9 nM | – | 5.1 nM | – | – | –

Second part, led by results:

Row | Ki [1] | EC50 [2] | EC50 [3] | EC50 [4] | EC50 [5] | EC50 [6] | EC50 [7] | EC50 [9] | EC50 [11] | Compound | Imax [8] | Imax [10] | Imax [12]
21 | 15.7 nM | 124 nM | 64.9 nM | 702 nM | 2400 nM | 721 nM | – | – | – | CCN(C)C(=O)c1ccc(-c2ccc3c(n2)Oc2ccccc2[C@H]3C(C)(C)C(=O)Nc2nncs2)cc1Cl | – | – | –
22 | 9.17 nM | 167 nM | 216 nM | > 10000 nM | > 5000 nM | 806 nM | – | – | – | CNC(=O)c1ccc(-c2ccc3c(n2)Oc2ccccc2[C@@H]3C(C)(C)C(=O)Nc2nncs2)cc1 | – | – | –
23 | 0.67 nM | 17.4 nM | 7.8 nM | 32.4 nM | 740 nM | 36.7 nM | 78.5 nM | – | – | CCN(C)C(=O)c1ccc(-c2ccc3c(n2)Oc2ccccc2[C@H]3C(C)(C)C(=O)Nc2nncs2)cc1 | 100% | – | –
24 | 15.4 nM | 544 nM | 1090 nM | > 10000 nM | – | > 5000 nM | – | – | – | CC(C)(C(=O)Nc1nncs1)[C@H]1c2ccccc2Oc2nc(-c3ccc(C(=O)O)cc3)ccc21 | – | – | –
25 | – | > 10000 nM | – | > 10000 nM | > 5000 nM | 1740 nM | – | – | – | CN(C)C(=O)c1ccc(-c2ccc3c(n2)Oc2ccccc2[C@H]3C(C)(C)C(=O)Nc2nncs2)cc1 | – | – | –
26 | 2.9 nM | 6.2 nM | 10.2 nM | 75.4 nM | 1100 nM | 31 nM | – | – | – | CC(=O)c1ccc(-c2ccc3c(n2)Oc2ccccc2[C@@H]3C(C)(C)C(=O)Nc2nncs2)cc1 | – | – | –
27 | 1 nM | 17.7 nM | 8.3 nM | 108 nM | 732 nM | 27 nM | – | – | – | CCc1ccc(-c2ccc3c(n2)Oc2ccccc2[C@H]3C(C)(C)C(=O)Nc2nncs2)cc1 | – | – | –
28 | 5.7 nM | 90.8 nM | 108 nM | > 10000 nM | – | 201 nM | – | – | – | CC(C)(C(=O)Nc1nncs1)[C@@H]1c2ccccc2Oc2nc(-c3ccc(O)cc3)ccc21 | – | – | –
29 | 3.8 nM | 13.6 nM | 20 nM | 926 nM | – | 242 nM | – | – | – | CN(C)c1ccc(-c2ccc3c(n2)Oc2ccccc2[C@@H]3C(C)(C)C(=O)Nc2nncs2)cc1 | – | – | –
30 | – | > 10000 nM | – | > 10000 nM | > 5000 nM | 202 nM | – | – | – | CC(C)(C(=O)Nc1nncs1)[C@H]1c2ccccc2Oc2nc(-c3ccc(C(N)=O)cc3)ccc21 | – | – | –
